# Test results: ChEMBL document CHEMBL3297735, “Optimization of troglitazone derivatives as potent anti-proliferative agents: towards more active and less toxic compounds” (Eur J Med Chem, 2014)
# What was measured:
# HCT-116 = assay: Cytotoxicity against human HCT116 cells assessed as cell viability at 10 uM after 72 hrs by MTS assay in presence of 10% fetal calf serum relative to control; assay type: functional; details: HCT-116, 72 h, read-out: Activity
# MCF7 = assay: Cytotoxicity against human MCF7 cells assessed as cell viability at 10 uM after 72 hrs by MTS assay in presence of 10% fetal calf serum relative to control; assay type: functional; details: MCF7, 72 h, read-out: Activity
# How it was run: (§1)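 Cells were grown in RPMI with L-glutamine, 10% FCS, penicillin/streptomycin and fungizone at 37 °C under 5% CO2. Wells were seeded with 1900 cells for MCF-7 or 1300 cells for MDA-MB-231. After 24 h, compound was added from a 10 mM DMSO stock (final DMSO 1%) for 72 h, with DMSO-only controls. Viable cells were read by MTS at 490 nm and expressed as % of untreated. Mean ± SEM, N = 3.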
# MDA-MB-231 = assay: Cytotoxicity against human MDA-MB-231 cells assessed as cell viability at 10 uM after 72 hrs by MTS assay in presence of 10% fetal calf serum relative to control; assay type: functional; details: MDA-MB-231, 72 h, read-out: Activity; how it was run: as §1
# [1] = Cytotoxicity against human MDA435 cells assessed as cell viability at 10 uM after 72 hrs by MTS assay in presence of 10% fetal calf serum relative to control; assay type: functional; details: MDA-MB-435, 72 h, read-out: Activity
# [2] = Cytotoxicity against human MiaPaCa cells assessed as cell viability at 10 uM after 72 hrs by MTS assay in presence of 10% fetal calf serum relative to control; assay type: functional; details: MIA PaCa-2, 72 h, read-out: Activity
# HepG2 = assay: Cytotoxicity against human HepG2 cells assessed as cell viability at 10 uM after 72 hrs by MTS assay in presence of 10% fetal calf serum relative to control; assay type: functional; details: HepG2, 72 h, read-out: Activity
# PC-3 = assay: Cytotoxicity against human PC3 cells assessed as cell viability at 10 uM after 72 hrs by MTS assay in presence of 10% fetal calf serum relative to control; assay type: functional; details: PC-3, 72 h, read-out: Activity
# LNCaP = assay: Cytotoxicity against human LNCAP cells assessed as cell viability at 10 uM after 72 hrs by MTS assay in presence of 10% fetal calf serum relative to control; assay type: functional; details: read-out: Activity
# [3] = Cytotoxicity against human hepatocytes assessed as cell viability at 100 uM after 90 mins by MTT assay relative to control; assay type: cell-based, Hepatocyte; details: read-out: Activity
# How it was run: (§2)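 Cryopreserved human hepatocytes were plated at 0.1 × 10⁶ cells/well and exposed to compound for 90 min. MTT was then added for 30 min at 37 °C, plates were centrifuged, and formazan was dissolved in DMSO. Absorbance was read at 595 nm. Surviving cells are expressed as % of non-treated cells ± SEM.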
# [4] = Cytotoxicity against human hepatocytes assessed as cell viability at 200 uM after 90 mins by MTT assay relative to control; assay type: cell-based, Hepatocyte; details: read-out: Activity; how it was run: as §2
Structure (SMILES),viability at 10 µM (HCT-116) [%],viability at 10 µM (MCF7) [%],viability at 10 µM (MDA-MB-231) [%],viability at 10 µM [1] [%],viability at 10 µM [2] [%],viability at 10 µM (HepG2) [%],viability at 10 µM (PC-3) [%],viability at 10 µM (LNCaP) [%],"viability at 1.5 h, 100 µM [3] [%]","viability at 1.5 h, 200 µM [4] [%]"
O=C1S/C(=C\c2ccccc2)C(=O)N1Cc1ccccc1,85.4,95.6,81.6,89.9,88.8,85,82.4,90.8,,
Cc1c(C)c2c(c(C)c1OC(=O)CCCCCCCNC(=O)OC(C)(C)C)CCC(C)(COc1ccc(/C=C3\SC(=O)NC3=O)cc1)O2 (stereo not drawn),37,62.5,42.2,51.5,53.8,18.4,62,21.1,79.3,74.7
CC1(CN2C(=O)S/C(=C\c3cc(Br)c(O)c(Br)c3)C2=O)CCCCC1,13,23.8,46.9,30.6,34.7,25.8,52.9,18.8,42.1,30.3
O=C1S/C(=C\c2ccc(O)cc2)C(=O)N1Cc1ccccc1,29.8,43.9,24.5,30.9,25.6,54.5,65.8,77.6,40.8,18
O=C1S/C(=C\c2ccc(Cl)cc2)C(=O)N1Cc1ccccc1,84,100,73,88.8,88.3,79.3,95.5,85.5,,
O=C1S/C(=C\c2ccc([N+](=O)[O-])cc2)C(=O)N1Cc1ccccc1,93.9,80.2,64.6,86,84.9,79.4,72.3,77.9,,
COc1ccc(/C=C2\SC(=O)N(Cc3ccccc3)C2=O)cc1,82.1,100,89.5,92.7,99.3,87.9,91.4,100,,
COc1cc(/C=C2\SC(=O)N(Cc3ccccc3)C2=O)cc(OC)c1OC,55.9,74.7,51.5,78.8,69.8,63.8,67.9,76.2,,
O=C1S/C(=C\c2ccc(O)cc2)C(=O)N1C/C=C/c1ccccc1,17.4,35,8.7,18.3,16.2,41.3,57.1,63.4,88.8,62.7
CC(C)(C)OC(=O)c1ccccc1-c1ccc(CN2C(=O)S/C(=C\c3ccc(O)cc3)C2=O)cc1,61.6,80.3,51.9,66.8,59.9,22.8,49.9,32.4,,
O=C(O)c1ccccc1-c1ccc(CN2C(=O)S/C(=C\c3ccc(O)cc3)C2=O)cc1,97.6,99.6,94.9,100,99.3,89.8,95.6,90.1,,
Cc1c(C)c2c(c(C)c1O)CCC(C)(/C=C1\SC(=O)N(Cc3ccccc3)C1=O)O2 (racemic),81,94.2,88,75.7,80.7,71.5,83.4,84.6,,
Cc1c(C)c2c(c(C)c1O)CCC(C)(COc1ccc(/C=C3\SC(=O)N(Cc4ccccc4)C3=O)cc1)O2 (racemic),43,85.3,76.4,88.7,100,63.2,100,85.7,,
Cc1c(C)c2c(c(C)c1O)CCC(C)(COc1ccc(/C=C3\SC(=O)N(C)C3=O)cc1)O2 (racemic),68.4,100,64.3,94.7,80.2,60.3,85.5,66.8,147,127
Cc1c(C)c2c(c(C)c1OC(=O)CCCCCCCN)CCC(C)(COc1ccc(/C=C3\SC(=O)N(C)C3=O)cc1)O2 (racemic),0.6,0,0,0,0,7.9,2.4,9.3,84.5,54.4
Cc1c(C)c2c(c(C)c1CCCCCCNC(=O)OC(C)(C)C)CCC(C)(COc1ccc(/C=C3\SC(=O)NC3=O)cc1)O2 (racemic),45.2,75.5,49.3,60.9,69.7,22.7,73.7,32.2,85.1,80.3
Cc1c(C)c2c(c(C)c1OC(=O)OC(C)(C)C)CCC(C)(CN1C(=O)S/C(=C\c3ccc(O)cc3)C1=O)O2 (racemic),30.1,85.7,57.9,66,72.2,23.4,85.1,55,65.1,37.8
Cc1c(C)c2c(c(C)c1O)CCC(C)(CN1C(=O)S/C(=C\c3ccc(O)cc3)C1=O)O2 (racemic),5.3,5.2,4.8,13.4,0,20.8,36.3,48.9,110,103
CCOC(=O)C1(C)CCc2c(C)c(/C=C3\SC(=O)N(Cc4ccccc4)C3=O)c(C)c(C)c2O1 (racemic),88,97.2,68.8,81.4,86,69.2,98.3,87.5,,
Cc1c(C)c2c(c(C)c1OC(=O)OC(C)(C)C)CCC(C)(/C=C1\SC(=O)N(Cc3ccccc3)C1=O)O2 (racemic),90.5,76.5,75.4,67.6,75.3,76.3,82.4,96.2,,
Cc1c(C)c2c(c(C)c1O)CCC(C)(COc1ccc(CC3SC(=O)NC3=O)cc1)O2 (stereo not drawn) [TROGLITAZONE],90.7,96.7,88.1,87.8,98.3,85.8,86.2,82.8,52.2,22.5
